Experimental data gathered from unrelated publications.
Lines come from different studies, so protocols differ.
Target: Dual specificity mitogen-activated protein kinase kinase 2 (MAP2K2, Homo sapiens, UniProt P36507)

Cn1cc(-c2cc(F)cc(N3CCn4c(cc5c4CCCC5)C3=O)c2CO)cc(Nc2ccc(N3CCN(C4COC4)CC3)cn2)c1=O  inhibition (enzyme activity; inhibitor; 0.1 µM): 11%
Cc1nn(C)cc1-c1nc2c(N3CCN(Cc4ccc(Cl)cc4)CC3)c(Cl)cnc2[nH]1  remaining binding (binding; competition with immobilised ligand; 1 µM): 100%
Cn1cc(-c2cccc(N3CCc4c(sc5c4CC(C)(C)C5)C3=O)c2CO)cc(Nc2ccncn2)c1=O  inhibition (enzyme activity; inhibitor; 1 µM): 5%
COc1ncccc1-c1cnn2ccc(N3CCN(C(=O)OC(C)C)CC3)nc12  remaining binding (binding; competition with immobilised ligand; 1 µM): 91%
O=c1[nH]c2ccccc2n1C1CCN(Cc2ccc(-c3[nH]c4cc5ncnc5cc4nc3-c3ccccc3)cc2)CC1  remaining signal (cell-free assay; 0.5 µM): 86.6%
N#CC1(c2ccccn2)CCN(Cc2cc(C(=O)O)c(=O)n3ccccc23)CC1  remaining binding (cell-free assay; competition with immobilised ligand; 1 µM): 100%
Nc1ncc(-c2nc(N3CCOCC3)nc(N3CCOCC3)n2)c(C(F)F)n1  remaining binding (binding; competition with immobilised ligand; 10 µM): 77%
COc1cc(Nc2ncc(F)c(Nc3ccc4c(n3)NC(=O)C(C)(C)O4)n2)cc(OC)c1OC  inhibition (binding; competition with immobilised ligand; 10 µM): 87%
Cn1cncc1[C@@](O)(COc1ccc(C#N)cc1-c1ccc(OC(F)(F)F)cc1)c1ccc(C#N)cc1  remaining binding (cell-free assay; competition with immobilised ligand; 1 µM): 74%
CC(C)(C)c1cc(C=C(C#N)C#N)cc(Br)c1O  remaining activity (enzyme activity; inhibitor; 0.5 µM): 85.8%
